ChEMBL document CHEMBL1147968, “Novel lbeta-methylcarbapenems having cyclic sulfonamide moieties: synthesis and evaluation of in vitro antibacterial activity” (2007)
Values after ≈ are worked out from the molar mass of the structure shown.

How the values were obtained:
Enterococcus faecium = assay: Antibacterial activity against Streptococcus faecium 77A after 18 to 24 hrs by agar dilution method; assay type: functional
Method in brief: (§1)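 MICs were determined by agar dilution on test agar. An overnight tryptosoy broth culture was diluted in the same broth to about 10⁶ cells/mL and spotted with an inoculating device onto agar containing serial twofold dilutions of compound. Plates were incubated at 37 °C for 18–20 h, and the MIC was the lowest concentration with no visible growth.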

Streptococcus agalactiae [1] = assay: Antibacterial activity against Streptococcus agalactiae B after 18 to 24 hrs by agar dilution method; assay type: functional; method in brief: as §1
Enterococcus durans = assay: Antibacterial activity against Streptococcus durans D after 18 to 24 hrs by agar dilution method; assay type: functional; method in brief: as §1
Salmonella paratyphi = assay: Antibacterial activity against Salmonella paratyphi A after 18 to 24 hrs by agar dilution method; assay type: functional, Salmonella enterica subsp. enterica serovar Paratyphi A; conditions: Salmonella enterica
Method in brief: (§2)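 Agar dilution on test agar with serial twofold dilutions of compound. Overnight tryptosoy broth cultures diluted in the same broth to about 10⁶ cells/mL, then applied with an inoculating device. Plates incubated at 37 °C for 18–20 h.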

Priestia megaterium = assay: Antibacterial activity against Bacillus megaterium after 18 to 24 hrs by agar dilution method; assay type: functional; method in brief: as §1
Pseudomonas aeruginosa [2] = assay: Antibacterial activity against Pseudomonas aeruginosa 9027 after 18 to 24 hrs by agar dilution method; assay type: functional; method in brief: as §1
Staphylococcus aureus [3] = assay: Antibacterial activity against Staphylococcus aureus 1218 after 18 to 24 hrs by agar dilution method; assay type: functional; method in brief: as §1
Staphylococcus = assay: Antibacterial activity against coagulase negative Staphylococcus after 18 to 24 hrs by agar dilution method; assay type: functional
Method in brief: (§3)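 Agar dilution on test agar holding serial twofold dilutions of compound. Overnight tryptosoy broth cultures were diluted in the same broth to about 10⁶ cells/mL and spotted with an inoculating device. Plates were incubated at 37 °C for 18–20 h.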

Enterococcus faecalis = assay: Antibacterial activity against Enterococcus faecalis 2347 after 18 to 24 hrs by agar dilution method; assay type: functional; method in brief: as §1
Streptococcus pyogenes = assay: Antibacterial activity against Streptococcus pyogenes 9889 after 18 to 24 hrs by agar dilution method; assay type: functional; method in brief: as §3
Streptococcus agalactiae [4] = assay: Antibacterial activity against Streptococcus agalactiae 32 after 18 to 24 hrs by agar dilution method; assay type: functional; method in brief: as §1
Streptococcus pneumoniae = assay: Antibacterial activity against Streptococcus pneumoniae 0025 after 18 to 24 hrs by agar dilution method; assay type: functional; method in brief: as §1
Haemophilus influenzae = assay: Antibacterial activity against Haemophilus influenzae 1210 after 18 to 24 hrs by agar dilution method; assay type: functional; method in brief: as §1
Escherichia coli [5] = assay: Antibacterial activity against Escherichia coli 04 after 18 to 24 hrs by agar dilution method; assay type: functional; method in brief: as §1
Klebsiella pneumoniae [6] = assay: Antibacterial activity against Klebsiella pneumoniae 523 after 18 to 24 hrs by agar dilution method; assay type: functional; method in brief: as §1
Citrobacter freundii = assay: Antibacterial activity against Citrobacter freundii 323 after 18 to 24 hrs by agar dilution method; assay type: functional; method in brief: as §1
Enterobacter cloacae [7] = assay: Antibacterial activity against Enterobacter cloacae 34 after 18 to 24 hrs by agar dilution method; assay type: functional; method in brief: as §1
Serratia marcescens [8] = assay: Antibacterial activity against Serratia marcescens 3349 after 18 to 24 hrs by agar dilution method; assay type: functional; method in brief: as §1
Acinetobacter baumannii = assay: Antibacterial activity against Acinetobacter baumannii 2289 after 18 to 24 hrs by agar dilution method; assay type: functional; method in brief: as §1
Pseudomonas aeruginosa [9] = assay: Antibacterial activity against Pseudomonas aeruginosa 5455 after 18 to 24 hrs by agar dilution method; assay type: functional; method in brief: as §1
Staphylococcus aureus [10] = assay: Antibacterial activity against Staphylococcus aureus giorgio after 18 to 24 hrs by agar dilution method; assay type: functional; method in brief: as §1
Staphylococcus aureus [11] = assay: Antibacterial activity against Staphylococcus aureus 209P after 18 to 24 hrs by agar dilution method; assay type: functional; method in brief: as §1
Staphylococcus aureus [12] = assay: Antibacterial activity against Staphylococcus aureus 503 after 18 to 24 hrs by agar dilution method; assay type: functional; method in brief: as §1
Micrococcus luteus = assay: Antibacterial activity against Micrococcus luteus ATCC 9341 after 18 to 24 hrs by agar dilution method; assay type: functional; method in brief: as §1
Pseudomonas aeruginosa [13] = assay: Antibacterial activity against Pseudomonas aeruginosa 77/2 after 18 to 24 hrs by agar dilution method; assay type: functional; method in brief: as §1
Pseudomonas aeruginosa [14] = assay: Antibacterial activity against Pseudomonas aeruginosa 110/2 after 18 to 24 hrs by agar dilution method; assay type: functional; method in brief: as §1
Pseudomonas aeruginosa [15] = assay: Antibacterial activity against Pseudomonas aeruginosa 880/2 after 18 to 24 hrs by agar dilution method; assay type: functional; method in brief: as §1
Burkholderia cepacia = assay: Antibacterial activity against Pseudomonas cepacia after 18 to 24 hrs by agar dilution method; assay type: functional; method in brief: as §1
Escherichia coli [16] = assay: Antibacterial activity against Escherichia coli 086 after 18 to 24 hrs by agar dilution method; assay type: functional; method in brief: as §1
Escherichia coli [17] = assay: Antibacterial activity against Escherichia coli 0114 after 18 to 24 hrs by agar dilution method; assay type: functional; method in brief: as §1
Escherichia coli [18] = assay: Antibacterial activity against Escherichia coli 0126 after 18 to 24 hrs by agar dilution method; assay type: functional; method in brief: as §1
Escherichia coli [19] = assay: Antibacterial activity against Escherichia coli V6311/65 after 18 to 24 hrs by agar dilution method; assay type: functional; method in brief: as §1
Escherichia coli [20] = assay: Antibacterial activity against Escherichia coli TEM after 18 to 24 hrs by agar dilution method; assay type: functional; method in brief: as §1
Escherichia coli [21] = assay: Antibacterial activity against Escherichia coli 1507 after 18 to 24 hrs by agar dilution method; assay type: functional; method in brief: as §1
Salmonella typhimurium = assay: Antibacterial activity against Salmonella Typhimurium after 18 to 24 hrs by agar dilution method; assay type: functional, Salmonella enterica subsp. enterica serovar Typhimurium; conditions: Salmonella enterica; method in brief: as §1
Salmonella typhi = assay: Antibacterial activity against Salmonella typhi after 18 to 24 hrs by agar dilution method; assay type: functional, Salmonella enterica subsp. enterica serovar Typhi; conditions: Salmonella enterica; method in brief: as §2
Salmonella = assay: Antibacterial activity against Salmonella orion after 18 to 24 hrs by agar dilution method; assay type: functional; method in brief: as §1
[22] = Antibacterial activity against Salmonella give after 18 to 24 hrs by agar dilution method; assay type: functional, Salmonella enterica subsp. enterica serovar Give; conditions: Salmonella enterica; method in brief: as §1
Serratia marcescens [23] = assay: Antibacterial activity against Serratia marcescens 370 after 18 to 24 hrs by agar dilution method; assay type: functional; method in brief: as §1
Klebsiella pneumoniae [24] = assay: Antibacterial activity against Klebsiella pneumoniae 477 after 18 to 24 hrs by agar dilution method; assay type: functional; method in brief: as §1
Proteus mirabilis [25] = assay: Antibacterial activity against Proteus mirabilis 112/3 after 18 to 24 hrs by agar dilution method; assay type: functional; method in brief: as §1
Enterobacter cloacae [26] = assay: Antibacterial activity against Enterobacter cloacae after 18 to 24 hrs by agar dilution method; assay type: functional; method in brief: as §1
Enterobacter cloacae [27] = assay: Antibacterial activity against Enterobacter cloacae 417 after 18 to 24 hrs by agar dilution method; assay type: functional; method in brief: as §1
Serratia marcescens [28] = assay: Antibacterial activity against Serratia marcescens 6093 after 18 to 24 hrs by agar dilution method; assay type: functional; method in brief: as §1
Serratia marcescens [29] = assay: Antibacterial activity against Serratia marcescens 14273 after 18 to 24 hrs by agar dilution method; assay type: functional; method in brief: as §1
Proteus mirabilis [30] = assay: Antibacterial activity against Proteus mirabilis 174/3 after 18 to 24 hrs by agar dilution method; assay type: functional; method in brief: as §1
Proteus vulgaris = assay: Antibacterial activity against Proteus vulgaris 868 after 18 to 24 hrs by agar dilution method; assay type: functional; method in brief: as §1
Providencia rettgeri [31] = assay: Antibacterial activity against Proteus rettgeri 936 after 18 to 24 hrs by agar dilution method; assay type: functional; method in brief: as §1
Providencia rettgeri [32] = assay: Antibacterial activity against Proteus rettgeri 937 after 18 to 24 hrs by agar dilution method; assay type: functional; method in brief: as §1
Pasteurella multocida = assay: Antibacterial activity against Pasteurella multocida after 18 to 24 hrs by agar dilution method; assay type: functional; method in brief: as §1
Trueperella pyogenes = assay: Antibacterial activity against Corynebacterium pyogenes after 18 to 24 hrs by agar dilution method; assay type: functional; method in brief: as §1
[33] = tested on: Corynebacterium diphtheriae; assay: Antibacterial activity against Corynebacterium diphtheriae after 18 to 24 hrs by agar dilution method; assay type: functional; method in brief: as §1
Bacillus subtilis = assay: Antibacterial activity against Bacillus subtilis ATCC 6633 after 18 to 24 hrs by agar dilution method; assay type: functional; method in brief: as §1
[34] = Antibacterial activity against Salmonella oranienburg after 18 to 24 hrs by agar dilution method; assay type: functional, Salmonella enterica subsp. enterica serovar Oranienburg; conditions: Salmonella enterica; method in brief: as §1

C[C@@H](O)[C@H]1C(=O)N2C(C(=O)O)=C(SCCNC=N)C[C@H]12 [IMIPENEM ANHYDROUS]
MIC (Enterococcus faecium): < 0.01 µg/mL | MIC (Streptococcus agalactiae [1]): 0.01 µg/mL (≈ 0.0334 µM) | MIC (Enterococcus durans): 0.1 µg/mL (≈ 0.334 µM) | MIC (Salmonella paratyphi): 0.1 µg/mL (≈ 0.334 µM) | MIC (Priestia megaterium): 0.03 µg/mL (≈ 0.1 µM) | MIC (Pseudomonas aeruginosa [2]): 0.8 µg/mL (≈ 2.67 µM) | MIC (Staphylococcus aureus [3]): 1.56 µg/mL (≈ 5.21 µM) | MIC (Staphylococcus): 0.025 µg/mL (≈ 0.0835 µM) | MIC (Enterococcus faecalis): 1.56 µg/mL (≈ 5.22 µM) | MIC (Streptococcus pyogenes): < 0.01 µg/mL | MIC (Streptococcus agalactiae [4]): 0.01 µg/mL (≈ 0.0334 µM) | MIC (Streptococcus pneumoniae): < 0.01 µg/mL | MIC (Haemophilus influenzae): 6.25 µg/mL (≈ 20.9 µM) | MIC (Escherichia coli [5]): 0.195 µg/mL (≈ 0.651 µM) | MIC (Klebsiella pneumoniae [6]): 0.781 µg/mL (≈ 2.61 µM) | MIC (Citrobacter freundii): 0.391 µg/mL (≈ 1.31 µM) | MIC (Enterobacter cloacae [7]): 0.781 µg/mL (≈ 2.61 µM) | MIC (Serratia marcescens [8]): 0.781 µg/mL (≈ 2.61 µM) | MIC (Acinetobacter baumannii): 12.5 µg/mL (≈ 41.8 µM) | MIC (Pseudomonas aeruginosa [9]): 3.12 µg/mL (≈ 10.4 µM) | MIC (Staphylococcus aureus [10]): 0.02 µg/mL (≈ 0.0668 µM) | MIC (Staphylococcus aureus [11]): 0.01 µg/mL (≈ 0.0334 µM) | MIC (Staphylococcus aureus [12]): < 0.01 µg/mL | MIC (Micrococcus luteus): 0.01 µg/mL (≈ 0.0334 µM) | MIC (Pseudomonas aeruginosa [13]): 0.8 µg/mL (≈ 2.67 µM) | MIC (Pseudomonas aeruginosa [14]): 0.8 µg/mL (≈ 2.67 µM) | MIC (Pseudomonas aeruginosa [15]): 0.8 µg/mL (≈ 2.67 µM) | MIC (Burkholderia cepacia): 0.8 µg/mL (≈ 2.67 µM) | MIC (Escherichia coli [16]): 0.1 µg/mL (≈ 0.334 µM) | MIC (Escherichia coli [17]): 0.1 µg/mL (≈ 0.334 µM) | MIC (Escherichia coli [18]): 0.1 µg/mL (≈ 0.334 µM) | MIC (Escherichia coli [19]): 0.05 µg/mL (≈ 0.167 µM) | MIC (Escherichia coli [20]): 0.2 µg/mL (≈ 0.668 µM) | MIC (Escherichia coli [21]): 0.1 µg/mL (≈ 0.334 µM) | MIC (Salmonella typhimurium): 0.4 µg/mL (≈ 1.34 µM) | MIC (Salmonella typhi): 0.05 µg/mL (≈ 0.167 µM) | MIC (Salmonella): 0.2 µg/mL (≈ 0.668 µM) | MIC [22]: 0.2 µg/mL (≈ 0.668 µM) | MIC (Serratia marcescens [23]): 0.2 µg/mL (≈ 0.668 µM) | MIC (Klebsiella pneumoniae [24]): 0.2 µg/mL (≈ 0.668 µM) | MIC (Proteus mirabilis [25]): 0.2 µg/mL (≈ 0.668 µM) | MIC (Enterobacter cloacae [26]): 0.1 µg/mL (≈ 0.334 µM) | MIC (Enterobacter cloacae [27]): 0.1 µg/mL (≈ 0.334 µM) | MIC (Serratia marcescens [28]): 0.4 µg/mL (≈ 1.34 µM) | MIC (Serratia marcescens [29]): 0.8 µg/mL (≈ 2.67 µM) | MIC (Proteus mirabilis [30]): 0.1 µg/mL (≈ 0.334 µM) | MIC (Proteus vulgaris): 0.1 µg/mL (≈ 0.334 µM) | MIC (Providencia rettgeri [31]): 0.2 µg/mL (≈ 0.668 µM) | MIC (Providencia rettgeri [32]): 0.2 µg/mL (≈ 0.668 µM) | MIC (Pasteurella multocida): < 0.01 µg/mL | MIC (Trueperella pyogenes): 0.01 µg/mL (≈ 0.0334 µM) | MIC [33]: < 0.01 µg/mL | MIC (Bacillus subtilis): 0.03 µg/mL (≈ 0.1 µM) | MIC [34]: 0.4 µg/mL (≈ 1.34 µM)
